From publication PMC11656380 (ACS Omega, 2024)
“Also recorded” adds a separate entry of the source.

Columns and labels:
HPB-ALL cells = experiment: Proliferation, total cell count over 3 days; type: cell-based, human; conditions: 15 μM DAPT, 100 μM Tat-Ram13 or 100 μM Tat-mRam13
CCRF-CEM cells [1] = experiment: Cell morphology, phase-contrast and DNA; type: cell-based, human; conditions: 100 μM Tat-Ram13 or 30 μM etoposide, 24 h
Outline: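 Cells were seeded at 5×10^5 per well in glass-bottom dishes and incubated with or without test compound. They were then stained with Hoechst 33342 for 10 min and imaged by fluorescence or confocal microscopy.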

CCRF-CEM cells [2] = experiment: Time course of cell death, trypan blue exclusion assay; type: cell-based, human; conditions: up to 24 h
Outline: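 CCRF-CEM cells in complete RPMI-1640 (10% fetal calf serum, 5% CO2) were exposed to test peptide, control peptide or etoposide at the indicated concentrations, sampled over up to 24 h, and scored for viable cells by trypan blue exclusion.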

[3] = test system: caspase-3 in CCRF-CEM cells; experiment: Western blot of caspase-3 cleavage; type: cell-based, human; conditions: 100 μM Tat-Ram13 or 30 μM etoposide
Outline: (§1)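 CCRF-CEM cells (1×10^6) were treated with 100 μM test peptide, or with etoposide, for the indicated time. Cells were washed in ice-cold PBS and lysed in RIPA buffer with protease inhibitors. Lysate (25 μg) was run on SDS-PAGE and blotted to PVDF, then blocked in 5% skim milk/PBS-0.1% Tween 20 for 30 min. Primary antibodies (1:1000; β-actin 1:10,000) were applied overnight at 4 °C, then HRP secondary for 1 h at 4 °C, with chemiluminescent detection.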

PARP-1 in CCRF-CEM cells = experiment: Western blot of PARP-1 cleavage; type: cell-based, human; conditions: 100 μM Tat-Ram13 or 30 μM etoposide
Outline: as §1

CCRF-CEM cells [4] = experiment: HMGB1 release, Western blot; type: cell-based, human; conditions: Western blot of supernatant and pellet, etoposide 24 h
CCRF-CEM cells [5] = experiment: WST-8 cell viability assay; type: cell-based, human; conditions: CCRF-CEM (Figure 7B)
Outline: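 Cells at 5×10^4 cells/100 μL in complete medium (RPMI-1640, 10% fetal calf serum, 10 U/mL penicillin G, 10 μg/mL streptomycin) were exposed to various concentrations of test peptide in a 5% CO2 incubator for 24 h. WST-8 was added, and absorbance at 450 nm was read 1–2 h later. Viability was relative to an HBSS-added control (100%). Data are means ± SD.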

[6] = test system: interactions between NICD and CSL; conditions: human cell lysates; cited from earlier work

With `C[C@H](NC(=O)Cc1cc(F)cc(F)c1)C(=O)N[C@H](C(=O)OC(C)(C)C)c1ccccc1` [DAPT] as the molecule, how does the “cell proliferation (total cell count)” value (HPB-ALL cells) read?
The value was “significant reduction in proliferation”.

What does the source list for `COc1cc([C@@H]2c3cc4c(cc3[C@@H](O[C@@H]3O[C@@H]5CO[C@@H](C)O[C@H]5[C@H](O)[C@H]3O)[C@H]3COC(=O)[C@H]23)OCO4)cc(OC)c1O` [etoposide]?
cell morphology (CCRF-CEM cells [1]): membrane blebbing and DNA fragmentation; time course of cell death (CCRF-CEM cells [2]): occurred more slowly; caspase-3 cleavage [3]: did produce the cleaved fragment; cleavage of PARP-1 fragments (89 kDa) (PARP-1 in CCRF-CEM cells): as etoposide did; HMGB1 release into the culture supernatant (CCRF-CEM cells [4]): released very little HMGB1

With RRQHGQLWFPEGF [Ram13] as the molecule, how does the “cytotoxicity, role of the cell-penetrating part” value (CCRF-CEM cells [5]) read?
Its value is “inactive; also recorded: lost its cytotoxicity”.

What about the “disruption of NICD-CSL interaction” value [6] of the same molecule?
The value was “effectively disrupted interactions between NICD and CSL”.
